In the library only some 3% were active in any assay of this set; here they are far more common.
SENP8 block-1 – blocks the human protease SENP8. hit rate 1.2% among 330,000. purified SENP8, Z-RLRGG-aminoluciferin cleavage, luminescence. inhibition, % at 10 µM. Q96LD8; in the data active means inhibition above about 50%
Target sequence (Q96LD8 whole entry, looked up): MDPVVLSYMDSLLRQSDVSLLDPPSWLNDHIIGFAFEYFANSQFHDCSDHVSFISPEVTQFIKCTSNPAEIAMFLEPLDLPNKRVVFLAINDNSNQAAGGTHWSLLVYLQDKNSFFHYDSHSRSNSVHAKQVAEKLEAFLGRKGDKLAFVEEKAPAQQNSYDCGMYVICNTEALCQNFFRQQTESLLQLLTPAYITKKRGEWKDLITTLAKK
SENP8 block-2 – blocks human SENP8 cleavage of Nedd8 substrate; hit rate 0.64% among 360,000; inhibition, % at 20 µM; AID 602440; Q96LD8; recombinant SENP8, Nedd8 substrate fluorescence; in the data active means inhibition mostly above about 40%, no sharp cut-off; inactive means mostly below about 27%
UBC13 polyUb – blocks human UBC13 polyubiquitin chain formation; inhibition, % at 20 µM; P61088; TR-FRET; AID 485273; hit rate 0.47% among 330,000; in the data active means inhibition above about 45%, passing the limit was not always enough
Target sequence (P61088 whole entry, looked up): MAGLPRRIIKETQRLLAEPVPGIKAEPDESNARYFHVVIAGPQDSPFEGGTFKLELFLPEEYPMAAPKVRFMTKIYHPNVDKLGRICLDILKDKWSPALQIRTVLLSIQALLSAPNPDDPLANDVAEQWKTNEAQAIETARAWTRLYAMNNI
SENP6 block – blocks the human protease SENP6 | Recombinant SENP6 catalytic domain, aminoluciferin luminescence | inhibition, % at 10 µM | hit rate 1.8% among 330,000 | AID 2599;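 active means inhibition above about 50% at the single tested dose, limit read from the data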
SENP7 inh – blocks the human protease SENP7. Q9BQF6. AID 434973. inhibition, % at 5 µM. hit rate 1.5% among 330,000. recombinant SENP7, Z-RLRGG-aminoluciferin luminescence, 40 min;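 active means inhibition above about 50% at the single test dose, limit read from the data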
Target sequence (Q9BQF6 706-1050 limits assumed): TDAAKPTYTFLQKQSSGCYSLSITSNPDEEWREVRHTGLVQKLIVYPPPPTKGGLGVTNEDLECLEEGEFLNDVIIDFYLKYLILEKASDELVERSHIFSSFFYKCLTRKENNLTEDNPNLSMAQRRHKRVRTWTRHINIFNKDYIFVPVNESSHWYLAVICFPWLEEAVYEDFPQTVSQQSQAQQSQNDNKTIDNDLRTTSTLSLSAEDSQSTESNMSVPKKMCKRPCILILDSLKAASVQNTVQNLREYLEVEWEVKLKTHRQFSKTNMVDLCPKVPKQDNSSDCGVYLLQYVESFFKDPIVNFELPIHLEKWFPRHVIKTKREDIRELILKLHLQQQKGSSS
Apaf-1 inh – blocks human Apaf-1 apoptosome activity; O14727; reconstituted apoptosome caspase-3 activity, DEVD-Rh110 fluorescence; inhibition, % at 20 µM; hit rate 0.71% among 330,000; active means inhibition of at least 40% at 20 µM
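Material: biochemical Apaf-1 apoptosome reconstitution. Medium: Hepes buffer, pH 7.5. Also added: cytochrome c activation, bis-DEVD rhodamine 110 substrate. Timing: 30 min compound preincubation, 50 min activation, room temperature. Measured by: rhodamine 110 fluorescence at Ex 480/Em 540 nm.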
SENP8 conf-1 – human SENP8 inhibition, confirmed; shares compounds with SENP7 inh; Recombinant SENP8, Z-RLRGG-aminoluciferin luminescence, 60 min; inhibition, % at 12.5 µM; hit rate 40% among 6,200;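 active means mean inhibition across replicates above about 50%, limit read from the data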
SENP6 conf – human SENP6 inhibition, confirmed; shares compounds with SENP7 inh; recombinant SENP6, Z-RLRGG-aminoluciferin luminescence; inhibition, % at 12.5 µM; hit rate 58% among 6,200; AID 488915
SENP7 confirm – confirmation of human SENP7 protease inhibitors | shares compounds with SENP7 inh | recombinant SENP7, Z-RLRGG-aminoluciferin luminescence, 40 min | inhibition, % at 12.5 µM | hit rate 69% among 6,200
Casp3 SENP sel – inhibits human caspase-3 in SENP selectivity test. shares compounds with SENP7 inh. purified caspase-3, Z-DEVD-aminoluciferin luminescence, 60 min. inhibition, % at 12.5 µM. hit rate 60% among 6,200. AID 488918;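 active means mean inhibition above about 50%, limit read from the data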
SENP luc ctr – counter-screen for SENP inhibitors: luminescence interference | shares compounds with SENP7 inh | Pre-incubated SENP8/Z-RLRGG-aminoluciferin, luciferase luminescence interference | inhibition, % at 12.5 µM | hit rate 39% among 6,200;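 active means mean inhibition above about 50% when retested at one dose, limit read from the data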
Apaf-1 inh conf2 – Apaf-1 inhibition, single-dose confirmed. inhibition, % at 20 µM. reconstituted apoptosome, caspase-3 DEVD-Rh110 fluorescence. shares compounds with Apaf-1 inh. hit rate 25% among 1,800;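 active means mean inhibition of at least 40% at 20 µM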
Rh110 quench – Rh110 signal interference in Apaf-1 inhibitor counter-screen; AID 504615; 1,800 tested, under 10 active; shares compounds with Apaf-1 inh; Rh110 fluorescence interference, quenched caspase reaction; activation (fluorescence interference), % at 20 µM;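 active means signal rise of 40% or more at 20 µM, treated as a fluorescence artifact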
Fluor interf inh – counter-screen for Apaf-1 inhibitors: fluorescence interference, dose response; 460 tested, under 10 active; fluorescence interference counterscreen, Apaf-1 assay format; IC50, µM; shares compounds with Apaf-1 inh; AID 588538; call rule not given here
SENP8 conf-2 – confirmation of human SENP8 protease inhibitors. shares compounds with SENP8 block-2. purified SENP8, Nedd8-AMC/pro-Nedd8 cleavage fluorescence, 30 min. inhibition, % at 25 µM. hit rate 15% among 1,400; in the data active means inhibition mostly above about 39%, no sharp cut-off; inactive means mostly below about 34%
Numbers stand for hits; - = inactive; . = not tested or not shown.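 How the source made its calls, unless noted: active means mean inhibition above about 50% in the one-dose retest (limit read from the data); inactive means the rest.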

SMILES	SENP8 block-1	SENP8 block-2	UBC13 polyUb	SENP6 block	SENP7 inh	Apaf-1 inh	SENP8 conf-1	SENP6 conf	SENP7 confirm	Casp3 SENP sel	SENP luc ctr	Apaf-1 inh conf2	Rh110 quench	SENP8 conf-2	others
CC(N)C(=O)NC(CO)C(O)C(N)C=O (centres undefined)	.	-	.	.	.	.	.	.	.	.	.	.	.	.
O=C1OC(Nc2cc(Br)cc3cccnc23)c2ccccc21 (centres undefined)	-	41	-	94	92	97	-	63	51	-	-	.	.	-
CC1=NN(c2ccc(Cl)cc2)C(=O)C1C(c1ccccc1O)c1c(C)[nH]n(-c2ccc(Cl)cc2)c1=O (centres undefined)	-	95	-	86	92	97	-	-	-	-	-	42	-	-	Fluor interf inh=-
CCCCNC(=O)c1cnc(Cc2c[nH]c3ccccc23)c(I)c1	.	-	.	.	.	.	.	.	.	.	.	.	.	.
CCOC(=O)C1=C(C)OC2(O)c3ccccc3C(=O)C12O (centres undefined)	64	96	-	69	-	88	-	88	82	-	-	98	-	99	Fluor interf inh=-
O=C1CCCCCCCN1Cc1ccccc1	-	-	-	-	-	-	.	.	.	.	.	.	.	.
CN(C)c1cc(Cl)c2nonc2c1N	96	89	-	95	91	94	-	-	-	-	-	52	-	56	Fluor interf inh=-
CC(C)(C)c1ccc(C(=O)NNc2cc(N3CCCCC3)nc(N3CCCCC3)n2)cc1	-	48	-	86	74	73	-	-	-	-	-	44	-	79	Fluor interf inh=-
CCOC(=O)N1CCC(N2C(=O)c3ccc(C(=O)NCCC(C)C)cc3C2=O)CC1	-	-	-	-	-	-	.	.	.	.	.	.	.	.
CC(NC(=O)COC(=O)c1ccc([N+](=O)[O-])s1)c1ccccc1 (centres undefined)	62	41	-	76	-	-	-	-	-	-	-	.	.	81
Oc1ccc(N=Cc2ccc(OCc3ccccc3)cc2)cc1	57	66	-	91	-	93	-	57	68	-	-	-	-	-
O=C1C2=C(c3ccccc31)[N+](=O)[C@@H]1CCCC[C@@H]1N2[O-]	-	74	-	81	57	75	-	56	-	-	-	66	-	74	Fluor interf inh=-
COC(=O)c1ccc(NC(=O)C(=O)c2cccn2C)cc1	93	30	-	95	95	-	94	97	102	97	80	.	.	-
Cc1ccc(S(=O)(=O)NC(=O)C2(C)CCN2C(=O)Cc2cccs2)cc1 (centres undefined)	.	-	.	.	.	.	.	.	.	.	.	.	.	.
O=C1Cc2ccccc2C(=O)N1CCc1ccccc1	95	98	-	97	87	79	86	96	86	96	-	95	-	88	Fluor interf inh=-
COC(=O)c1c(C)[nH]c(C(=O)OC(C)C(=O)NC2CCCCC2C)c1C (centres undefined)	.	-	.	.	.	.	.	.	.	.	.	.	.	.
O=C1Cc2c([nH]c3ccc([N+](=O)[O-])cc23)-c2ccccc2N1	.	-	.	.	.	.	.	.	.	.	.	.	.	.
COc1ccc(/C=N/NC(=O)c2nn(-c3ccccc3)c(=O)c3c(N)scc23)cc1	-	74	-	52	-	61	-	68	-	61	-	40	-	83	Fluor interf inh=-
COc1ccc(NC(=S)Nc2ccc3nsnc3c2)cc1	95	52	-	96	89	97	-	90	84	-	-	97	-	71	Fluor interf inh=-
CCOC(=O)C1CCCN(C(=O)c2oc3ccccc3c2C)CC1 (centres undefined)	.	-	.	.	.	.	.	.	.	.	.	.	.	.
CCCc1cc(C(=O)Nc2cccnc2)no1	-	-	-	-	-	-	.	.	.	.	.	.	.	.
CCC(=O)Nc1ccc2ccccc2c1	-	-	-	-	-	-	.	.	.	.	.	.	.	.
Nc1ccc(N2CCOCC2)c2nonc12	-	69	-	60	-	84	-	-	-	-	-	-	-	78
COc1ccc(Cl)cc1C=CC=Nc1ccccc1O	.	-	.	.	.	.	.	.	.	.	.	.	.	.
O=C(CCc1ccccc1)NNc1cc(N2CCCCC2)nc(N2CCCCC2)n1	-	47	-	-	58	60	-	-	-	-	-	44	-	51	Fluor interf inh=-
SMILES	SENP8 block-1	SENP8 block-2	UBC13 polyUb	SENP6 block	SENP7 inh	Apaf-1 inh	SENP8 conf-1	SENP6 conf	SENP7 confirm	Casp3 SENP sel	SENP luc ctr	Apaf-1 inh conf2	Rh110 quench	SENP8 conf-2	others
CC1=NN(c2cccc(F)c2)C(=O)/C1=C/c1ccc(N(C)C)cc1	-	-	-	-	-	-	.	.	.	.	.	.	.	.
CC1C(c2ccccc2)OCCN1C(=S)Nc1ccc(S(=O)(=O)N2CCCCC2)cc1 (centres undefined)	.	-	.	.	.	.	.	.	.	.	.	.	.	.
CC(=O)N1C[C@@H](CO)[C@@H](N(C)C(=O)C2CCCCC2)C[C@H]1c1ccccc1	.	-	.	.	.	.	.	.	.	.	.	.	.	.
CCc1nc2ccc(C(=O)NCCOc3ccc(OC)cc3)cn2c1N(CC)Cc1ccc(OC)c(OC)c1	.	-	.	.	.	.	.	.	.	.	.	.	.	.
Nc1nnc2c(n1)CCCC2	-	88	-	56	-	83	-	61	-	-	-	72	-	63	Fluor interf inh=-
Cn1ccc2c(N3CCCCC3)cc3c(c21)C1CCC3C1 (centres undefined)	.	-	.	.	.	.	.	.	.	.	.	.	.	.
Cc1cccc(C)c1NC(=O)CN(Cc1ccccc1)Cc1ccccc1	.	-	.	.	.	.	.	.	.	.	.	.	.	.
Cc1cc(C)c(NC(=O)COC(=O)c2ccc([N+](=O)[O-])s2)c(C)c1	-	-	-	-	-	-	.	.	.	.	.	.	.	.
Cc1c(Cl)cccc1N=Cc1ccc([N+](=O)[O-])s1	55	68	-	51	-	-	-	-	-	-	-	.	.	-

Bioassay records (PubChem)
